Reference: ChEMBL document CHEMBL1135729, “Synthesis and biological evaluation of a new set of pyrazolo[1,5-c]quinazoline-2-carboxylates as novel excitatory amino acid antagonists” (J Med Chem, 2002)

How the values were obtained:
[1] = target: Glutamate receptor ionotropic, kainate; experiment: Inhibition of specific binding […] by displacing [3H]KA, from specific binding sites of Ionotropic glutamate receptor ionotropic kainate in rat cortical membranes; type: cell membranes, Membrane
Outline: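 Rat cortical membranes preincubated at 0.5 mg protein/mL in 0.05 M Tris-citrate pH 7.4, 37 °C for 30 min, then washed thrice in ice-cold buffer. Binding on ice for 60 min with 5 nM [3H]kainate, 0.2-0.3 mg protein per assay. Nonspecific binding defined with 1 mM glutamate. Filtration separation.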

[2] = target: T1, Glutamate receptor ionotropic, AMPA (Rattus norvegicus, UniProt P19490+P19491+P19492+P19493); experiment: Displacement of [3H]AMPA from Ionotropic glutamate receptor AMPA in rat cortical membranes.; type: cell membranes, Membrane
[3] = target: T2, Glutamate receptor ionotropic, NMDA 1 (Rattus norvegicus, UniProt P35439); experiment: (§1) Percent Inhibition by displacing [3H]glycine of N-methyl-D-aspartate glutamate receptor 1 in rat cortical membranes; type: cell membranes, Membrane
[4] = target: T2, Glutamate receptor ionotropic, NMDA 1; experiment: Displacement of [3H]glycine from N-methyl-D-aspartate glutamate receptor 1 in rat cortical membranes; type: cell membranes, Membrane
[5] = target: Glutamate receptor ionotropic, kainate (Rattus norvegicus) (UniProt P22756+Q01812+P42260+P42264+Q63273); experiment: Percent Inhibition of specific [3H]KA binding to Ionotropic glutamate receptor in rat cortical membranes.; type: cell membranes; design: concentration or dose not given beside the values; conditions: Membrane; concentration not given here
Outline: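 Membranes resuspended (0.5 mg protein/mL) in 0.05 M Tris-citrate, pH 7.4, preincubated at 37 °C for 30 min, then washed three times in ice-cold buffer. Binding run on ice for 60 min with 5 nM [3H]kainate; nonspecific binding defined with 1 mM glutamate. Separation by GF/C filtration.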

[6] = target: T2, Glutamate receptor ionotropic, NMDA 1; experiment: Inhibition by displacing [3H]-Glycine of N-methyl-D-aspartate glutamate receptor 1 in rat cortical membranes; type: cell membranes, Membrane
[7] = target: Glutamate receptor ionotropic, AMPA (Rattus norvegicus) (UniProt P19491+P19492+P19493+P19490); experiment: Percent Inhibition by displacing [3H]AMPA from Ionotropic glutamate receptor AMPA specific binding sites in rat cortical membranes; type: cell membranes; design: concentration or dose not given beside the values; conditions: concentration not given here
[8] = target: Glutamate receptor ionotropic, NMDA 1 (Rattus norvegicus) (UniProt P35439); experiment: as §1; type: cell membranes; design: concentration or dose not given beside the values; conditions: Membrane; concentration not given here
Mus musculus [9] = organism: Mus musculus; experiment: Concentration that inhibits by 50% depolarization induced by 5M NMDA; type: functional
Outline: (§2)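 Cortical wedge preparation (per Mannaioni et al.). AMPA or NMDA (5 μM) applied for 2 min every 15 min until control peaks were stable, then wedges continuously superfused with antagonist while agonist pulses continued. Afterwards, washout with antagonist-free Krebs and agonist applied every 15 min for 30-60 min to confirm recovery. dc potential between two compartments recorded via Ag/AgCl electrodes. IC50 derived against control peaks; mean ± SEM, n = 4.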

Glutamate NMDA receptor = experiment: Inhibition of stimulated [3H](+)-MK-801 binding to N-methyl-D-aspartate glutamate receptor in rat cortical membranes incubated with 10 uM glutamate and 0.1 uM glycine.
[10] = target: T1, Glutamate receptor ionotropic, AMPA; experiment: Inhibition by displacing [3H]AMPA from Ionotropic glutamate receptor AMPA specific binding sites in rat cortical membranes; type: cell membranes
Mus musculus [11] = organism: Mus musculus; experiment: Concentration that inhibits by 50% depolarization induced by 5M AMPA; type: functional; outline: as §2

Structure (SMILES) | Ki [2] [µM] | Ki [4] [µM] | inhibition [5] [%] | inhibition [7] [%] | inhibition [8] [%] | further results
O=C(O)c1cc2c3cc([N+](=O)[O-])c(Cl)cc3[nH]c(=O)n2n1 | 0.74 | – | – | – | – | IC50 [1]: 23 µM; Ki [3]: 1.1 µM
O=C(O)c1cc2c3cc(Cl)c(Cl)cc3[nH]c(=O)n2n1 | 2.4 | 0.16 | – | – | – | IC50 [1]: 41 µM
CCOC(=O)c1cc2c3cc([N+](=O)[O-])c(Cl)cc3[nH]c(=O)n2n1 | 8.2 | 10.6 | – | – | – | –
CCOC(=O)c1cc2c3cc([N+](=O)[O-])c(Cl)cc3nc(O)n2n1 | – | – | 23 | – | – | –
O=C(O)c1cc2c3cc(-n4cnnc4)c(Cl)cc3[nH]c(=O)n2n1 | 0.14 | – | – | – | – | IC50 (Mus musculus [9]): 20 µM
O=C(O)c1nc2c(=O)[nH]c3cc(Cl)c(-n4cnnc4)cc3n2n1 [TQX-173] | – | – | – | – | – | Ki [6]: 33.5 µM
COC(=O)C1=NN2C(=O)Nc3ccccc3C2C1 (stereo not given) | – | – | 0 | 29 | 40 | –
O=C(O)c1cc2n(n1)C(C(=O)O)Nc1ccccc1-2 (stereo not given) | – | – | 11 | 0 | 35 | –
CCOC(=O)c1cc2c3ccc(Cl)cc3[nH]c(=O)n2n1 | 72 | 26.5 | – | – | – | –
COC(=O)C1=NN2C(=O)Nc3cc(Cl)ccc3C2C1 (stereo not given) | 17.3 | 10.6 | 3 | – | – | –
CCOC(=O)c1cc2n(n1)C(C(=O)O)Nc1cc(Cl)ccc1-2 (stereo not given) | – | – | 1 | 6 | 5 | –
CCOC(=O)c1cc2c3cc(-n4cnnc4)c(Cl)cc3nc(O)n2n1 | 0.87 | – | 38 | – | 18 | IC50 (Mus musculus [9]): > 50 µM; IC50 (Mus musculus [11]): 1.75 µM
O=Cc1ccn(-c2cc3c(cc2Cl)nc(O)n2nc(C(=O)O)cc32)c1 | – | – | – | – | – | IC50 [1]: 5.5 µM; Ki [6]: 8.2 µM; IC50 (Mus musculus [9]): 25 µM; Ki [10]: 0.27 µM; IC50 (Mus musculus [11]): 0.5 µM

Second part, led by results:

Ki [2] [µM] | Ki [4] [µM] | inhibition [5] [%] | inhibition [7] [%] | inhibition [8] [%] | Structure (SMILES) | further results
– | – | 12 | – | – | CCOC(=O)c1cc2c3ccccc3nc(O)n2n1 | –
2.65 | – | 17 | – | – | O=C(O)C1=NN2C(=O)Nc3cc(Cl)c(Cl)cc3C2C1 (stereo not given) | Ki [6]: 0.19 µM
– | – | 30 | 27 | 30 | CCOC(=O)c1cc2c3cc(N)ccc3nc(O)n2n1 | –
– | – | 0 | 12 | 15 | CCOC(=O)c1cc2n(n1)C(C(=O)O)Nc1ccccc1-2 (stereo not given) | –
– | – | 13 | 7 | 25 | O=C(O)c1cc2n(n1)C(C(=O)O)Nc1cc(Cl)ccc1-2 (stereo not given) | –
– | – | 4 | 27 | 15 | CCOC(=O)c1cc2c3cc([N+](=O)[O-])ccc3nc(O)n2n1 | –
42 | 33.3 | – | – | – | CCOC(=O)c1cc2c3ccccc3[nH]c(=O)n2n1 | –
– | – | 15 | – | – | CCOC(=O)c1cc2c3ccc(Cl)cc3nc(O)n2n1 | –
96 | 2 | – | – | – | O=C(O)C1=NN2C(=O)Nc3ccccc3C2C1 (stereo not given) | IC50 [1]: 19.5 µM
8.5 | 4 | 9 | – | – | COC(=O)C1=NN2C(=O)Nc3cc(Cl)c(Cl)cc3C2C1 (stereo not given) | –
– | – | 11 | 33 | 40 | CCOC(=O)c1cc2c3cc(N)c(Cl)cc3nc(O)n2n1 | –
2.3 | 0.48 | – | – | – | O=C(O)c1cc2c3ccc(Cl)cc3nc(O)n2n1 | IC50 [1]: 60 µM
7.2 | 0.24 | 20 | – | – | O=C(O)C1=NN2C(=O)Nc3cc(Cl)ccc3C2C1 (stereo not given) | –
– | 1.3 | 10 | 42 | – | COC(=O)c1cc2c3cc(Cl)c(Cl)cc3nc(O)n2n1 | –
12.4 | 1.41 | 26 | – | – | O=C(O)c1cc2c3ccccc3nc(O)n2n1 | IC50 (Glutamate NMDA receptor): 10.4 µM
– | – | 29 | – | – | CCOC(=O)c1cc2c3cc(-n4ccc(C=O)c4)c(Cl)cc3nc(O)n2n1 | Ki [6]: 57 µM; IC50 (Mus musculus [9]): > 50 µM; Ki [10]: 1.4 µM; IC50 (Mus musculus [11]): 1 µM
26 | – | 24 | – | 35 | O=C(O)c1cc2c3cc([N+](=O)[O-])ccc3nc(O)n2n1 | –
